Experimental data from ChEMBL document CHEMBL1154853, “New 1,3-oxazolo[4,5-c]quinoline derivatives: synthesis and evaluation of antibacterial and antituberculosis properties” (2010).
In brackets after ≈: the same amount, converted by molar mass.

Legend:
Format in all cases: functional
Pseudomonas aeruginosa [1] = assay: Antimicrobial activity against Pseudomonas aeruginosa ATTC 27853 at MIC after 3 to 4 days by disc diffusion method
Klebsiella pneumoniae [2] = assay: Antimicrobial activity against Klebsiella pneumoniae at MIC after 3 to 4 days by disc diffusion method
Klebsiella pneumoniae [3] = assay: Antimicrobial activity against Klebsiella pneumoniae after 16 to 18 hrs by serial dilution method
Method in brief: (§1)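 Tube broth dilution: serial drug dilutions in Mueller Hinton broth, pH adjusted to 5.0 with phosphate buffer. A standardized bacterial suspension was inoculated and incubated 16-18 h at 37 °C. MIC was read as the lowest drug concentration with no visible growth. Ciprofloxacin served as the reference.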

Staphylococcus aureus [4] = assay: Antimicrobial activity against Staphylococcus aureus […] at MIC after 3 to 4 days by disc diffusion method
Escherichia coli [5] = assay: Antimicrobial activity against Escherichia coli […] after 16 to 18 hrs by serial dilution method; method in brief: as §1
[6] = test system: Mycobacterium tuberculosis; assay: Antitubercular activity against Mycobacterium tuberculosis H37Rv after 24 hrs by broth microdilution method
Method in brief: (§2)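 M. tuberculosis H37Rv grown in Middlebrook 7H9 with 10% OADC, diluted to McFarland 1, 50 µl added to 150 µl fresh medium. Compounds from 2 mg/mL DMF stocks tested at 1, 10 and 100 µg/mL; DMF-only controls. 7 days at 37 °C, then 0.01% resazurin added with 24 h further incubation. MIC = lowest concentration preventing blue-to-pink change.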

Staphylococcus aureus [7] = assay: Antimicrobial activity against Staphylococcus aureus […] after 16 to 18 hrs by serial dilution method; method in brief: as §1
[8] = test system: Mycobacterium tuberculosis; assay: Antitubercular activity against Mycobacterium tuberculosis H37Rv at MIC after 24 hrs by broth microdilution method; method in brief: as §2
Escherichia coli [9] = assay: Antimicrobial activity against Escherichia coli […] at MIC after 3 to 4 days by disc diffusion method
Pseudomonas aeruginosa [10] = assay: Antimicrobial activity against Pseudomonas aeruginosa ATTC 27853 after 16 to 18 hrs by serial dilution method; method in brief: as §1

| SMILES | diameter of the inhibition zone (DIZ) (Pseudomonas aeruginosa [1]) [mm] | diameter of the inhibition zone (DIZ) (Klebsiella pneumoniae [2]) [mm] | MIC (Klebsiella pneumoniae [3]) [µg/mL] | diameter of the inhibition zone (DIZ) (Staphylococcus aureus [4]) [mm] | MIC (Escherichia coli [5]) [µg/mL] | MIC [6] [µg/mL] | MIC (Staphylococcus aureus [7]) [µg/mL] | inhibition (INH) [8] [%] | diameter of the inhibition zone (DIZ) (Escherichia coli [9]) [mm] | MIC (Pseudomonas aeruginosa [10]) [µg/mL] |
| --- | --- | --- | --- | --- | --- | --- | --- | --- | --- | --- |
| Fc1cccc(-c2nc3ccccc3c3oc(NCCc4ccccc4)nc23)c1 | <10 | <10 | 50 (≈ 130 µM) | <10 | 50 (≈ 130 µM) | > 100 | 50 (≈ 130 µM) | 0 | <10 | 50 (≈ 130 µM) |
| COc1ccccc1Nc1nc2c(-c3ccc(F)cc3)nc3ccccc3c2o1 | 19 | 23 | 6.25 (≈ 16.2 µM) | 22 | 6.25 (≈ 16.2 µM) | 1 (≈ 2.59 µM) | 6.25 (≈ 16.2 µM) | 99 | 27 | 6.25 (≈ 16.2 µM) |
| Fc1ccc(-c2nc3ccccc3c3oc(NCc4ccccc4)nc23)cc1 | 24 | 19 | 6.25 (≈ 16.9 µM) | 21 | 6.25 (≈ 16.9 µM) | 10 (≈ 27.1 µM) | 6.25 (≈ 16.9 µM) | 95 | 24 | 6.25 (≈ 16.9 µM) |
| CCCCCNc1nc2c(-c3ccc(F)cc3)nc3ccccc3c2o1 | <10 | <10 | 50 (≈ 143 µM) | <10 | 50 (≈ 143 µM) | > 100 | 50 (≈ 143 µM) | 0 | <10 | 50 (≈ 143 µM) |
| Fc1ccc(-c2nc3ccccc3c3oc(Nc4cccc(Cl)c4)nc23)cc1 | 24 | 21 | 6.25 (≈ 16 µM) | 22 | 6.25 (≈ 16 µM) | 1 (≈ 2.57 µM) | 6.25 (≈ 16 µM) | 99 | 26 | 6.25 (≈ 16 µM) |
| Cc1cc(C)cc(Nc2nc3c(-c4ccc(F)cc4)nc4ccccc4c3o2)c1 | 14 | 12 | 12.5 (≈ 32.6 µM) | 11 | 6.25 (≈ 16.3 µM) | 10 (≈ 26.1 µM) | 12.5 (≈ 32.6 µM) | 95 | 24 | 12.5 (≈ 32.6 µM) |
| Fc1ccc(Nc2nc3c(-c4ccc(F)cc4)nc4ccccc4c3o2)cc1 | 22 | 20 | 6.25 (≈ 16.7 µM) | 20 | 6.25 (≈ 16.7 µM) | 1 (≈ 2.68 µM) | 6.25 (≈ 16.7 µM) | 99 | 28 | 6.25 (≈ 16.7 µM) |
